Only some compounds are listed: those with a hit (about 2.9% of all), similar ones and a draw of the others.
Apaf1 inhib: blocks human Apaf-1 apoptosome activity; reconstituted apoptosome caspase-3 activity, DEVD-Rh110 fluorescence; inhibition, % at 20 µM; 330,000 compounds, 0.71% hits; active = inhibition of at least 40% at 20 µM;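 also: plate controls were DMSO wells for no effect and DEVD-CHO caspase inhibitor wells for full effect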
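detection = Rh110 fluorescence intensity | test system = biochemical Apaf-1 apoptosome reconstitution | also added = cytochrome c and DEVD-Rh110 substrate | schedule = 30 min plus 50 min, RT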
MEKK2 mut-MEK5: signal of MEK5 binding to mutant human MEKK2 PB1 domain; bead flow cytometry, Alexa488-MEK5 binding to MEKK2 mutant; percent response, % at 10 µM; 290,000 compounds, 0.35% hits; in the data active = percent response above about 24%, passing the limit was not always enough
UBC13 polyUb: human UBC13 polyubiquitination inhibition. P61088. UBC13 polyubiquitin chain formation, TR-FRET. inhibition, % at 20 µM. 330,000 compounds, 0.47% hits. AID 485273; in the data active = inhibition above about 45%, passing the limit was not always enough
MEKK3 PB1 HTS: raises or lowers MEK5 binding to the human MEKK3 PB1 domain; Q99759; AID 1529; binding response (% of control), % at 10 µM; bead-based flow cytometry, Alexa488-MEK5 binding to MEKK3; actives lie on both sides; 0 = blocked by unlabeled MEK5, 100 = vehicle; 290,000 compounds, 1.4% hits;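 active = binding response more than 3 SD above or below the average of its plate-row segment, actives on both sides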;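 also: Alexa488 bead fluorescence after subtracting the streptavidin-only scavenger bead signal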
Target sequence (Q99759 whole entry, looked up, the tested form may be a part): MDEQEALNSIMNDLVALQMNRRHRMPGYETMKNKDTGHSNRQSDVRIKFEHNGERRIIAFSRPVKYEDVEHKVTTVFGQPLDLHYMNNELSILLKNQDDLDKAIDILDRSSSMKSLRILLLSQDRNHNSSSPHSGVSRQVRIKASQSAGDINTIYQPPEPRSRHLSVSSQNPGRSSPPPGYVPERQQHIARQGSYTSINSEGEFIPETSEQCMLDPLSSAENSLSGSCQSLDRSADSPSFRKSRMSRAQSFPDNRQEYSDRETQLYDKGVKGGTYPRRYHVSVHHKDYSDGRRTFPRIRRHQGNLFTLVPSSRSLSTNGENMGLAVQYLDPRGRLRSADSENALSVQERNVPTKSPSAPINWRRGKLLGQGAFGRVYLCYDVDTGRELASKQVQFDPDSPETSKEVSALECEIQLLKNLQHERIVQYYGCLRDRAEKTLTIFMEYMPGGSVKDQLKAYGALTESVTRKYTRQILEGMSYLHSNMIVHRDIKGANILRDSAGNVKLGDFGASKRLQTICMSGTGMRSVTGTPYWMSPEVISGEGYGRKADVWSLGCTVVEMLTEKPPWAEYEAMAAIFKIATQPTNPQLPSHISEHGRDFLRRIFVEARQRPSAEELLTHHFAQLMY
MEKK2wt PB1 HTS: raises or lowers MEK5 binding to wildtype human MEKK2 PB1 domain; 290,000 compounds, 1.1% hits; bead flow cytometry, Alexa488-MEK5 binding to MEKK2 WT; actives lie on both sides; Q9Y2U5; binding response (% of control), % at 10 µM; in the data active = binding response below about 67% or above about 130%
MEKK2wt confirm: raises or lowers MEK5 binding to wildtype human MEKK2, retest | AID 1892 | shares compounds with MEKK3 PB1 HTS | 5,900 compounds, 2.4% hits | bead flow cytometry, Alexa488-MEK5 binding to MEKK2 WT; actives lie on both sides | binding response (% of control), % at 10 µM; in the data active = binding response below about 16% or above about 210%; inactive = in between
MEKK2mut confirm: signal of MEK5 binding to mutant human MEKK2, retest | shares compounds with MEKK3 PB1 HTS | bead flow cytometry, Alexa488-MEK5 binding to MEKK2 mutant | percent response, % at 10 µM | 5,900 compounds, 2% hits | AID 1893; in the data active = percent response mostly above about 71%, no sharp cut-off; inactive = mostly below about 38%;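 also: higher means compound restores mutant binding toward wildtype level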
MEKK3-MEK5 inh: MEKK3-MEK5 PB1 inhibition, single concentration confirmation | shares compounds with MEKK3 PB1 HTS | bead flow cytometry, Alexa488-MEK5 binding to MEKK3; active compounds read low | binding response (% of control), % at 10 µM | 5,900 compounds, 1.8% hits | AID 1894;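 active = binding response below 72% of control, or above a set upper limit, though filed actives all read lower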;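 also: 100% = DMSO only wells and 0% = binding blocked by excess unlabeled MEK5; lower values mean stronger disruption of MEK5 binding to MEKK3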
* = called active by the depositor; . = no result shown; [ ] = remark or other dose.

SMILES	Apaf1 inhib	MEKK2 mut-MEK5	UBC13 polyUb	MEKK3 PB1 HTS	MEKK2wt PB1 HTS	MEKK2wt confirm	MEKK2mut confirm	MEKK3-MEK5 inh
O=C(c1ccc(Cl)cc1)[C@@H]1[C@@H]2C(=O)N(c3cccc4ccccc34)C(=O)[C@@H]2C2c3ccccc3C=NN21 (some centres undefined)	8	1	9	153*	109	101	-8	100
CCCC(=O)C1=C(O)C(C(=O)OC)C(C)(C)CC1=NCCc1ccc(OC)c(OC)c1 (centres undefined)	-3	-7	-2	72*[inhibitor]	83	106	5	105
CC(C)(c1ccccc1)c1ccc(OCCCN2CCNCC2)cc1	23	15	28	113	150*	125	10	105
COc1ccc(S(=O)(=O)N2CCOCC2)cc1NC(=O)COc1ccc(C(C)=O)cc1OC	6	.	0	.	.	.	.	.
COc1ccc(O)c(C(=O)C2c3ccccc3C(=O)N2c2ccc(C)cc2)c1 (centres undefined)	26	-5	2	89	83	.	.	.
O=C(CSc1ccc2ccccc2c1)NC1CCCc2ccccc21 (centres undefined)	17	1	-1	130*	107	100	1	102
CCOP(=O)(OCC)c1nc(-c2ccc(Cl)cc2Cl)oc1N1CCCCC1	24	-15	-14	39*[inhibitor]	49	99	-3	103
COc1cc(CNCc2cccs2)ccc1OCc1ccccc1	8	.	6	.	.	.	.	.
CC(=O)NS(=O)(=O)c1ccc(NS(=O)(=O)c2ccc(F)cc2)cc1	8	-4	-2	97	100	.	.	.
S=C(NCc1ccco1)NCC1CCCO1 (centres undefined)	-2	6	7	105	106	.	.	.
CN(C)c1ccc(/C=C(\C#N)C(=O)Nc2nc3c(s2)CCN(Cc2ccccc2)C3)cc1	20	-22	-217	97	71*[inhibitor]	98	7	106
COc1cccc(NC(=O)CSc2ncc(S(=O)(=O)c3ccccc3)c(=O)[nH]2)c1	-1	29	-6	134*	118	101	2	107
N#C/C(=C\c1c[nH]c2ccccc12)C(=O)NCC1CCCO1 (centres undefined)	4	-7	-8	109	105	.	.	.
CCCCN(Cc1ccco1)C(=O)C1CCCN(c2ncnc3c2nc2n3CCCCC2)C1 (centres undefined)	22	3	-5	97	97	.	.	.
N#Cc1c(-c2cccnc2)cc(-c2ccccc2)nc1N	-7	21	15	129*	111	97	-3	100
CCCCNc1c([N+](=O)[O-])cc(C)cc1[N+](=O)[O-]	-16	6	-34	109	109	.	.	.
CN(C)CCCN(C(=O)CCc1ccccc1)c1nc2ccc(F)cc2s1	10	5	31	129*	135	144	26	106
Cc1nnc(Sc2cc(C(=O)NCCCN(C)Cc3ccccc3)c3ccccc3n2)s1	-8	2	-3	131*	120	116	13	101
CCN(CC(=O)Nc1c(F)cccc1F)C(=O)CNC(=O)c1ccc2ccccc2c1	-1	.	8	.	.	.	.	.
COc1ccc2nc(NC(=O)CN(C)S(=O)(=O)c3cccs3)sc2c1	6	-22	-6	1.0*[inhibitor]	-7.0*[inhibitor]	103	11	103
CCN(CC)CCCN(C(=O)c1cccc(C)c1)c1nc(-c2ccc(OC)cc2)cs1	17	14	22	106	143*	151	22	106
O=C(COc1ccccc1)NCc1nnc2c3ccccc3c(-c3ccccc3)nn12	20	0	-8	149*	108	107	6	105
CCOc1ccc(N(C(=O)c2snc(C(N)=O)c2N)C(C)C(=O)NC2CCCCC2)cc1 (centres undefined)	8	-9	44	100	93	.	.	.
COc1ccc(C(=O)NCCc2nnc3ccc(SCC(=O)Nc4ccccc4F)nn23)cc1	-4	1	1	105	104	.	.	.
CC(C)(C)[C@H]1C=C(C(N)=O)O[C@@H](OCCCCO)C1	1	3	0	95	94	.	.	.
SMILES	Apaf1 inhib	MEKK2 mut-MEK5	UBC13 polyUb	MEKK3 PB1 HTS	MEKK2wt PB1 HTS	MEKK2wt confirm	MEKK2mut confirm	MEKK3-MEK5 inh
Oc1ccc(N=Nc2ccccc2C(F)(F)F)c2cccnc12	16	5	-142	98	100	.	.	.
O=S(=O)(c1ccc(S(=O)(=O)N2CCC(O)CC2)cc1)N1CCCC1	1	-2	0	104	94	.	.	.
CCOc1ccc(NC(=O)c2cccc(OC(=S)N3CCC(C)CC3)c2)cc1	19	1	-2	105	104	.	.	.
O=C(COC(=O)C1CCC(=O)N1)Nc1ccccc1Br (centres undefined)	-8	-2	0	128*	109	102	-3	102
O=C(O)c1ccc(/C=N/N2CCN(C3c4ccccc4-c4ccccc43)CC2)cc1	14	0	-20	96	94	.	.	.
COc1ccc2[nH]cc(CCNC(=O)Cc3ccc(F)cc3)c2c1	-6	7	18	101	106	.	.	.
CCOC(=O)C1CCN(C(=O)COC(=O)COc2ccc(Cl)cc2)CC1	-5	-17	-4	37*[inhibitor]	53	100	-6	101
O=C1NC(=Nc2ccccc2)/C(=C/c2ccco2)S1	22	-1	-20	132*	100	99	-3	102
COC(=O)c1cn(-c2ccccc2)nc1-c1ccc(OC)cc1	-5	2	4	100	99	.	.	.
N#Cc1c(NC(=O)CSc2nc(N)cc(=O)[nH]2)sc2c1CCCC2	5	-13	11	1.0*[inhibitor]	2.0*[inhibitor]	95	1	101
Cc1ccc2c(c1)nnn2C1CCN(CC(=O)Nc2ccccc2N2CCOCC2)CC1	8	1	15	96	100	.	.	.
CCc1cc[n+](CC(=O)Nc2ccc(Cl)cc2Cl)cc1	0	-4	10	3.0*[inhibitor]	4.0*[inhibitor]	108	4	101
O=C1[C@H]2[C@H](C=CC[C@H]2C(=O)N2CCN(c3ccccc3)CC2)CCN1Cc1ccccc1	-1	-1	7	88	97	.	.	.
CC(=O)Nc1ccc(Nc2nc(C)c([N+](=O)[O-])c(Nc3ccc(NC(C)=O)cc3)n2)cc1	5	11	-18	99	76	.	.	.
CCOC(=O)C1CCCN(S(=O)(=O)c2cnc(Cl)c(Br)c2)C1 (centres undefined)	21	0	-6	99	99	.	.	.
COc1ccc(/C=C/CN2CCCC(CO)(Cc3cccc(Cl)c3)C2)cc1 (centres undefined)	-6	6	-3	110	159*	113	15	102
O=C(COC(=O)/C=C/c1cccs1)Nc1ccc2ccccc2c1	10	-1	-3	100	97	.	.	.
CC1(C)CC(CC(=O)Nc2ccccc2[N+](=O)[O-])C(=O)O1 (centres undefined)	-13	0	6	147*	109	108	2	104
O=C(Cn1cnc2ccccc2c1=O)Nc1ccc(N2CCOCC2)cc1	-4	-1	-8	102	97	.	.	.
